Measured values of several laboratories.
Each line is one published result; the experiments were not run side by side.
Effect on: cell growth or viability

O=C(Nc1ccc(F)cc1)Nc1nc2cc(-c3ccc4ncn(CCN5CCOCC5)c(=O)c4c3)ccc2s1  IC50 (NCI-H1975; MTT; 72 h): 4.31 µM
CCCCn1cnc2ccc(-c3ccc(NC(=O)NCCC)nc3)cc2c1=O  IC50 (NCI-H1975; CCK-8; 72 h): 8.75 µM
COC[C@H](NC(=O)c1ccn(S(C)(=O)=O)c1)C(=O)Nc1nc(-c2cccc(N3C[C@@H](C)O[C@@H](C)C3)n2)cs1  IC50 (HCC515; ATP luminescence; 7 days): 0.119 µM
CCCCC(=O)Nc1ccc(-c2ccc3ncn(CCC)c(=O)c3c2)cc1F  IC50 (NCI-H1975; CCK-8; 72 h): 1.68 µM
O=C(Nc1ccc(F)cc1)Nc1nc2cc(-c3ccc4ncn(CCC5CCCCC5)c(=O)c4c3)ccc2s1  IC50 (NCI-H1975; MTT; 72 h): 5.97 µM
CCCCC(=O)Nc1ccc(-c2ccc3ncn(CCC)c(=O)c3c2)c(C)n1  IC50 (NCI-H1975; CCK-8; 72 h): 5.44 µM
CN(C)C(=O)c1cc2cnc(Nc3ccc(-c4ccc5c(=O)cc(N6CCOCC6)oc5c4)cc3)nc2n1C1CCCC1  IC50 (HEK293; ATP luminescence; 72 h): 0.55 µM
Cc1cccc(NC(=O)Nc2ccc(-c3ccc4ncn(Cc5ccccc5)c(=O)c4c3)cn2)c1  IC50 (NCI-H1975; CCK-8; 72 h): > 10 µM
CCC(=O)Nc1nc2cc(-c3ccc4ncn(Cc5ccccc5)c(=O)c4c3)ccc2s1  IC50 (NCI-H1975; MTT; 72 h): > 20 µM
Nc1cccc2c1C(=O)N(C1CCC(=O)NC1=O)C2=O (centres unmarked)  IC50 (TMD8; CCK-8; 7 days): > 20 µM
COc1cc(C2C3=C(COC3=O)N(CCO)c3cc4c(cc32)CCC4)cc(OC)c1OC (centres unmarked)  IC50 (HEK293; ATP luminescence; 48 h): 1.55 µM
COc1ccc(NC(=O)Nc2nc3cc(-c4ccc5ncn(CCN6CCOCC6)c(=O)c5c4)ccc3s2)cc1  IC50 (NCI-H1975; MTT; 72 h): > 20 µM
Nc1ccn([C@@H]2O[C@H](CO)[C@@H](O)C2(F)F)c(=O)n1  IC50 (HEK293; MTT; 48 h): 17.4 µg/mL
CN1CCC(NC2CCc3[nH]c4c(C(N)=O)ccc(-c5ccccc5Cl)c4c3C2)CC1 (centres unmarked)  IC50 (Pfeiffer; 96 h): 0.0257 µM
COc1ccc(C[C@H](N)C(=O)N[C@H]2[C@@H](O)[C@H](n3cnc4c(N(C)C)ncnc43)O[C@@H]2CO)cc1  IC50 (HEK293; resazurin; 72 h): 0.72 µM
Nc1nnc(-c2ccccc2O)cc1N1CC2CCC(C1)N2c1ccnc(F)c1  IC50 (HCC515; ATP luminescence; 7 days): > 1 µM
O=C(Nc1ccc(-c2ccc3ncn(Cc4ccc5c(c4)OCO5)c(=O)c3c2)cn1)c1ccccc1  IC50 (NCI-H1975; CCK-8; 72 h): > 10 µM
O=C(Nc1cccc(F)c1)Nc1nc2cc(-c3ccc4ncn(Cc5ccccc5)c(=O)c4c3)ccc2s1  IC50 (NCI-H1975; MTT; 72 h): > 20 µM
CCCCC(=O)Nc1ccc(-c2ccc3ncn(CCC)c(=O)c3c2)cc1  IC50 (NCI-H1975; CCK-8; 72 h): 9.81 µM
O=C(Nc1ccc(C(F)(F)F)cc1)Nc1nc2cc(-c3ccc4ncn(CCN5CCOCC5)c(=O)c4c3)ccc2s1  IC50 (NCI-H1975; MTT; 72 h): 1.77 µM
